According to article PMC4745115 (Nature communications, 2014):

Assays:
BetP [1] = biological target: T1, BetP (Corynebacterium glutamicum, UniProt P54582, G153D); test: tryptophan fluorescence titration, proteoliposomes; assay type: binding
T1 sequence (P54582 1-595 G153D): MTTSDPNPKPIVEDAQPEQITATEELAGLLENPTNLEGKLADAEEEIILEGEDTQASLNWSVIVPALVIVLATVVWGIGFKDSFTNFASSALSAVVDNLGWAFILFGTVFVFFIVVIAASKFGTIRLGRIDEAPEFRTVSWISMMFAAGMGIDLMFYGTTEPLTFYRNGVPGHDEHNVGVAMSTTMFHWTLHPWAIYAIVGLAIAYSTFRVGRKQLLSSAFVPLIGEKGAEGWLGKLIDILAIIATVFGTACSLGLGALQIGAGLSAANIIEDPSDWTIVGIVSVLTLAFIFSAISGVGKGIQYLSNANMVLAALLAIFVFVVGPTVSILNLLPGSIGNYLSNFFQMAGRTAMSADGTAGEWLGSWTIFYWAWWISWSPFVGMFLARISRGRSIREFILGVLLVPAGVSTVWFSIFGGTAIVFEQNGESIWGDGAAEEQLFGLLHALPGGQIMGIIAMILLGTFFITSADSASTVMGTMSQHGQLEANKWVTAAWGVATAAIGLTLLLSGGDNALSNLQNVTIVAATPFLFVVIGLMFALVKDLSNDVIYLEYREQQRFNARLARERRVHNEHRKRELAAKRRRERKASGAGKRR
Method in brief: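 Strep-tagged BetP-G153D was expressed in E. coli, affinity-purified in DDM, and reconstituted into E. coli polar-lipid liposomes (lipid/protein 10:1 w/w, 250 mM KPi pH 7.5), used at 100 μg/ml protein. Substrate was 0.1–16 mM with 100 mM NaCl at pH 7.5, or 0.8–30 mM (pH 5.5) or 0.8–100 mM (pH 7.5) without NaCl. Excitation 295 nm; emission at 340 nm, eight readings averaged. Mean and SD were fitted for the binding constant.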

BetP [2] = biological target: BetP (Corynebacterium glutamicum, UniProt P54582); test: […]-betaine uptake in E. coli MKH13 expressing BetP; assay type: cell-based; conditions: 250 μM [14C]-betaine, NaCl titration, pH 7.5, 800 mOsmol/kg, 37 °C; labelled compound
BetP (Corynebacterium glutamicum, UniProt P54582), sequence (P54582 whole entry): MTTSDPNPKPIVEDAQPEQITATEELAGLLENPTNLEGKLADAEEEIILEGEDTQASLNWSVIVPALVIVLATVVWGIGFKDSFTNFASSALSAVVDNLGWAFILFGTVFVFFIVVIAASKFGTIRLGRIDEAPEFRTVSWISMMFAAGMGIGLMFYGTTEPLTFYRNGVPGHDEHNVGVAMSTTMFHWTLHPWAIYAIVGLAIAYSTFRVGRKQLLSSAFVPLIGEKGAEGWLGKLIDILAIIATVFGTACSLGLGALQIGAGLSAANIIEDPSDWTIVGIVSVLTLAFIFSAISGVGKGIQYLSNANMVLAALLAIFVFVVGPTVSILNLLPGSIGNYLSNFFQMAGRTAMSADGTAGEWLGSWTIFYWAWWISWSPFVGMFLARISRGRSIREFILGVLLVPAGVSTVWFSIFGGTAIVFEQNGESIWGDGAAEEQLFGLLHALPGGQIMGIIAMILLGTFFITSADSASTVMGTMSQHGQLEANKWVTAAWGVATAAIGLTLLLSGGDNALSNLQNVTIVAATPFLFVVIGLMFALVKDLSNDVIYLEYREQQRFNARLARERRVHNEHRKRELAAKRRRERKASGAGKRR

C[N+](C)(C)CCO [Choline]
Kd (BetP [1]): 1150 ± 90 µM

C[N+](C)(C)CC(=O)[O-] [[14C]-betaine]
[14C]-betaine uptake in E. coli MKH13 expressing BetP (BetP [2]): cells expressing BetP WT or the mutant N309A
